Measurements taken from ChEMBL document CHEMBL1933017, “Synthesis and biological evaluation of some thiazolidinones as antimicrobial agents” (2012).
In brackets after ≈: the same amount, converted by molar mass.

What was measured:
Aspergillus fumigatus [1] = experiment: Antifungal activity against Aspergillus fumigatus after 48 hrs by agar streak dilution method; type: functional
Outline: (§1)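 Fungal MIC by agar streak dilution on Sabouraud dextrose agar, poured 4–5 mm deep. Compound from a DMSO stock (100 μg/mL) was incorporated at serial concentrations of 3.12–100 µg/mL. Plates were inoculated with about 10⁵ CFU/mL of suspension and incubated at (37 ± 1) °C for 48 h. Each value is the mean of three independent experiments.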

Candida albicans [2] = experiment: Antifungal activity against Candida albicans after 48 hrs by agar streak dilution method; type: functional; outline: as §1
Shigella flexneri [3] = experiment: Antibacterial activity against Shigella flexneri at 100 ug/disc after 24 hrs by disc diffusion method; type: functional; settings: read-out: DIZ
Outline: (§2)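 Paper disc diffusion on autoclaved Mueller-Hinton agar poured 5 mm deep. Agar was swab-inoculated with 10⁵ CFU/mL suspension (0.5 McFarland). Discs 6.25 mm across were soaked in compound solution in DMSO (3.12–100 µg/mL) and plates incubated 24 h at (37 ± 1) °C. Read-out was inhibition zone (mm). DMSO control disc; ciprofloxacin or ketoconazole reference, 100 µg/disc. Mean of three independent experiments.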

Pseudomonas aeruginosa [4] = experiment: Antibacterial activity against Pseudomonas aeruginosa […] after 24 hrs by agar streak dilution method; type: functional
Aspergillus clavatus [5] = experiment: Antifungal activity against Aspergillus clavatus at 100 ug/disc after 24 hrs by disc diffusion method; type: functional; settings: read-out: DIZ; outline: as §2
Aspergillus clavatus [6] = experiment: Antifungal activity against Aspergillus clavatus after 48 hrs by agar streak dilution method; type: functional; outline: as §1
Klebsiella pneumoniae [7] = experiment: Antibacterial activity against Klebsiella pneumoniae at 100 ug/disc after 24 hrs by disc diffusion method; type: functional; settings: read-out: DIZ; outline: as §2
Proteus vulgaris [8] = experiment: Antibacterial activity against Proteus vulgaris at 100 ug/disc after 24 hrs by disc diffusion method; type: functional; settings: read-out: DIZ; outline: as §2
Proteus vulgaris [9] = experiment: Antibacterial activity against Proteus vulgaris after 24 hrs by agar streak dilution method; type: functional
Outline: (§3)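 MIC by agar streak dilution. Graded amounts of DMSO stock (100 μg/mL) were mixed into molten sterile nutrient agar and poured 4–5 mm deep. Serial concentrations spanned 3.12–100 µg/mL. Plates were inoculated with about 10⁵ CFU/mL of bacterial suspension and incubated at (37 ± 1) °C for 24 h. Each value is the mean of three independent experiments.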

Staphylococcus aureus [10] = experiment: Antibacterial activity against Staphylococcus aureus at 100 ug/disc after 24 hrs by disc diffusion method; type: functional; settings: read-out: DIZ; outline: as §2
Pseudomonas aeruginosa [11] = experiment: Antibacterial activity against Pseudomonas aeruginosa at 100 ug/disc after 24 hrs by disc diffusion method; type: functional; settings: read-out: DIZ; outline: as §2
Escherichia coli [12] = experiment: Antibacterial activity against Escherichia coli after 24 hrs by agar streak dilution method; type: functional; outline: as §3
Aspergillus niger [13] = experiment: Antifungal activity against Aspergillus niger at 100 ug/disc after 24 hrs by disc diffusion method; type: functional; settings: read-out: DIZ; outline: as §2
Escherichia coli [14] = experiment: Antibacterial activity against Escherichia coli at 100 ug/disc after 24 hrs by disc diffusion method; type: functional; settings: read-out: DIZ; outline: as §2
Aspergillus fumigatus [15] = experiment: Antifungal activity against Aspergillus fumigatus at 100 ug/disc after 24 hrs by disc diffusion method; type: functional; settings: read-out: DIZ; outline: as §2
Salmonella typhi [16] = experiment: Antibacterial activity against Salmonella Typhi at 100 ug/disc after 24 hrs by disc diffusion method; type: functional, Salmonella enterica subsp. enterica serovar Typhi; settings: Salmonella enterica, read-out: DIZ
Outline: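 Paper disc diffusion on Mueller-Hinton agar poured 5 mm deep; 10⁵ CFU/mL suspension (0.5 McFarland) swabbed over surface. 6.25 mm filter paper discs soaked in compound in DMSO, incubated 24 h at (37 ± 1) °C; inhibition zone diameter in mm. DMSO disc as blank; ciprofloxacin 100 µg/disc as reference. Mean of three independent experiments.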

Aspergillus niger [17] = experiment: Antifungal activity against Aspergillus niger after 48 hrs by agar streak dilution method; type: functional; outline: as §1
Salmonella typhi [18] = experiment: Antibacterial activity against Salmonella Typhi after 24 hrs by agar streak dilution method; type: functional, Salmonella enterica subsp. enterica serovar Typhi; settings: Salmonella enterica
Outline: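 Agar streak dilution: DMSO stock (100 µg/mL) graded into molten sterile nutrient agar, poured 4–5 mm deep and solidified. Plates carry serial dilutions spanning 3.12–100 µg/mL. Applied ~10⁵ CFU/mL suspension, then incubated 24 h at (37 ± 1) °C. MIC read as the lowest inhibitory concentration; each value is the mean of three independent experiments.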

Staphylococcus aureus [19] = experiment: Antibacterial activity against Staphylococcus aureus after 24 hrs by agar streak dilution method; type: functional; outline: as §3
Candida albicans [20] = experiment: Antifungal activity against Candida albicans at 100 ug/disc after 24 hrs by disc diffusion method; type: functional; settings: read-out: DIZ; outline: as §2
Shigella flexneri [21] = experiment: Antibacterial activity against Shigella flexneri after 24 hrs by agar streak dilution method; type: functional; outline: as §3
Klebsiella pneumoniae [22] = experiment: Antibacterial activity against Klebsiella pneumoniae […] after 24 hrs by agar streak dilution method; type: functional
Bacillus cereus [23] = experiment: Antibacterial activity against Bacillus cereus at 100 ug/disc after 24 hrs by disc diffusion method; type: functional; settings: read-out: DIZ; outline: as §2
Bacillus cereus [24] = experiment: Antibacterial activity against Bacillus cereus after 24 hrs by agar streak dilution method; type: functional; outline: as §3

CCN1CCN(CC2SC(c3ccc([N+](=O)[O-])cc3)N(c3ccc(Nc4nc(Oc5cc(=O)n(C)c6ccccc56)nc(N(C)C)n4)cc3)C2=O)CC1 (stereo unspecified)
MIC (Aspergillus fumigatus [1]): 100 µg/mL (≈ 136 µM)
MIC (Candida albicans [2]): 100 µg/mL (≈ 136 µM)
zone of inhibition at 100 µg/disc (Shigella flexneri [3]): 22 mm
MIC (Pseudomonas aeruginosa [4]): 100 µg/mL (≈ 136 µM)
zone of inhibition at 100 µg/disc (Aspergillus clavatus [5]): 21 mm
MIC (Aspergillus clavatus [6]): 100 µg/mL (≈ 136 µM)
zone of inhibition at 100 µg/disc (Klebsiella pneumoniae [7]): 23 mm
zone of inhibition at 100 µg/disc (Proteus vulgaris [8]): 25 mm
MIC (Proteus vulgaris [9]): 50 µg/mL (≈ 67.9 µM)
zone of inhibition at 100 µg/disc (Staphylococcus aureus [10]): 22 mm
zone of inhibition at 100 µg/disc (Pseudomonas aeruginosa [11]): 18 mm
MIC (Escherichia coli [12]): 100 µg/mL (≈ 136 µM)
zone of inhibition at 100 µg/disc (Aspergillus niger [13]): 23 mm
zone of inhibition at 100 µg/disc (Escherichia coli [14]): 24 mm
zone of inhibition at 100 µg/disc (Aspergillus fumigatus [15]): 20 mm
zone of inhibition at 100 µg/disc (Salmonella typhi [16]): 22 mm
MIC (Aspergillus niger [17]): 50 µg/mL (≈ 67.9 µM)
MIC (Salmonella typhi [18]): 100 µg/mL (≈ 136 µM)
MIC (Staphylococcus aureus [19]): 50 µg/mL (≈ 67.9 µM)
zone of inhibition at 100 µg/disc (Candida albicans [20]): 17 mm
MIC (Shigella flexneri [21]): 50 µg/mL (≈ 67.9 µM)
MIC (Klebsiella pneumoniae [22]): 50 µg/mL (≈ 67.9 µM)
zone of inhibition at 100 µg/disc (Bacillus cereus [23]): 22 mm
MIC (Bacillus cereus [24]): 50 µg/mL (≈ 67.9 µM)

CCN1CCN(CC2SC(c3ccccc3[N+](=O)[O-])N(c3ccc(Nc4nc(Oc5cc(=O)n(C)c6ccccc56)nc(N(C)C)n4)cc3)C2=O)CC1 (stereo unspecified)
MIC (Aspergillus fumigatus [1]): 100 µg/mL (≈ 136 µM)
MIC (Candida albicans [2]): 100 µg/mL (≈ 136 µM)
zone of inhibition at 100 µg/disc (Shigella flexneri [3]): 14 mm
MIC (Pseudomonas aeruginosa [4]): 100 µg/mL (≈ 136 µM)
zone of inhibition at 100 µg/disc (Aspergillus clavatus [5]): 15 mm
MIC (Aspergillus clavatus [6]): 100 µg/mL (≈ 136 µM)
zone of inhibition at 100 µg/disc (Klebsiella pneumoniae [7]): 15 mm
zone of inhibition at 100 µg/disc (Proteus vulgaris [8]): 17 mm
MIC (Proteus vulgaris [9]): 100 µg/mL (≈ 136 µM)
zone of inhibition at 100 µg/disc (Staphylococcus aureus [10]): 13 mm
zone of inhibition at 100 µg/disc (Pseudomonas aeruginosa [11]): 16 mm
MIC (Escherichia coli [12]): 100 µg/mL (≈ 136 µM)
zone of inhibition at 100 µg/disc (Aspergillus niger [13]): < 10 mm
zone of inhibition at 100 µg/disc (Escherichia coli [14]): 14 mm
zone of inhibition at 100 µg/disc (Aspergillus fumigatus [15]): 13 mm
zone of inhibition at 100 µg/disc (Salmonella typhi [16]): 15 mm
MIC (Aspergillus niger [17]): 100 µg/mL (≈ 136 µM)
MIC (Salmonella typhi [18]): 100 µg/mL (≈ 136 µM)
MIC (Staphylococcus aureus [19]): 100 µg/mL (≈ 136 µM)
zone of inhibition at 100 µg/disc (Candida albicans [20]): 19 mm
MIC (Shigella flexneri [21]): 100 µg/mL (≈ 136 µM)
MIC (Klebsiella pneumoniae [22]): 100 µg/mL (≈ 136 µM)
zone of inhibition at 100 µg/disc (Bacillus cereus [23]): 17 mm
MIC (Bacillus cereus [24]): 50 µg/mL (≈ 67.9 µM)

CCN1CCN(CC2SC(c3ccc(O)cc3)N(c3ccc(Nc4nc(Oc5cc(=O)n(C)c6ccccc56)nc(N(C)C)n4)cc3)C2=O)CC1 (stereo unspecified)
MIC (Aspergillus fumigatus [1]): 50 µg/mL (≈ 70.6 µM)
MIC (Candida albicans [2]): 100 µg/mL (≈ 141 µM)
zone of inhibition at 100 µg/disc (Shigella flexneri [3]): 13 mm
MIC (Pseudomonas aeruginosa [4]): 100 µg/mL (≈ 141 µM)
zone of inhibition at 100 µg/disc (Aspergillus clavatus [5]): 21 mm
MIC (Aspergillus clavatus [6]): 100 µg/mL (≈ 141 µM)
zone of inhibition at 100 µg/disc (Klebsiella pneumoniae [7]): 19 mm
zone of inhibition at 100 µg/disc (Proteus vulgaris [8]): 16 mm
MIC (Proteus vulgaris [9]): 100 µg/mL (≈ 141 µM)
zone of inhibition at 100 µg/disc (Staphylococcus aureus [10]): 23 mm
zone of inhibition at 100 µg/disc (Pseudomonas aeruginosa [11]): 14 mm
MIC (Escherichia coli [12]): 50 µg/mL (≈ 70.6 µM)
zone of inhibition at 100 µg/disc (Aspergillus niger [13]): 18 mm
zone of inhibition at 100 µg/disc (Escherichia coli [14]): 16 mm
zone of inhibition at 100 µg/disc (Aspergillus fumigatus [15]): 21 mm
zone of inhibition at 100 µg/disc (Salmonella typhi [16]): 17 mm
MIC (Aspergillus niger [17]): 100 µg/mL (≈ 141 µM)
MIC (Salmonella typhi [18]): 50 µg/mL (≈ 70.6 µM)
MIC (Staphylococcus aureus [19]): 25 µg/mL (≈ 35.3 µM)
zone of inhibition at 100 µg/disc (Candida albicans [20]): 19 mm
MIC (Shigella flexneri [21]): 100 µg/mL (≈ 141 µM)
MIC (Klebsiella pneumoniae [22]): 50 µg/mL (≈ 70.6 µM)
zone of inhibition at 100 µg/disc (Bacillus cereus [23]): 20 mm
MIC (Bacillus cereus [24]): 50 µg/mL (≈ 70.6 µM)

CCN1CCN(CC2SC(c3ccc(Br)cc3)N(c3ccc(Nc4nc(Oc5cc(=O)n(C)c6ccccc56)nc(N(C)C)n4)cc3)C2=O)CC1 (stereo unspecified)
MIC (Aspergillus fumigatus [1]): 100 µg/mL (≈ 130 µM)
MIC (Candida albicans [2]): 100 µg/mL (≈ 130 µM)
zone of inhibition at 100 µg/disc (Shigella flexneri [3]): 15 mm
MIC (Pseudomonas aeruginosa [4]): 100 µg/mL (≈ 130 µM)
zone of inhibition at 100 µg/disc (Aspergillus clavatus [5]): 16 mm
MIC (Aspergillus clavatus [6]): 100 µg/mL (≈ 130 µM)
zone of inhibition at 100 µg/disc (Klebsiella pneumoniae [7]): 19 mm
zone of inhibition at 100 µg/disc (Proteus vulgaris [8]): 17 mm
MIC (Proteus vulgaris [9]): 100 µg/mL (≈ 130 µM)
zone of inhibition at 100 µg/disc (Staphylococcus aureus [10]): 15 mm
zone of inhibition at 100 µg/disc (Pseudomonas aeruginosa [11]): 16 mm
MIC (Escherichia coli [12]): 100 µg/mL (≈ 130 µM)
zone of inhibition at 100 µg/disc (Aspergillus niger [13]): 14 mm
zone of inhibition at 100 µg/disc (Escherichia coli [14]): 19 mm
zone of inhibition at 100 µg/disc (Aspergillus fumigatus [15]): 14 mm
zone of inhibition at 100 µg/disc (Salmonella typhi [16]): 17 mm
MIC (Aspergillus niger [17]): 100 µg/mL (≈ 130 µM)
MIC (Salmonella typhi [18]): 100 µg/mL (≈ 130 µM)
MIC (Staphylococcus aureus [19]): 100 µg/mL (≈ 130 µM)
zone of inhibition at 100 µg/disc (Candida albicans [20]): 12 mm
MIC (Shigella flexneri [21]): 100 µg/mL (≈ 130 µM)
MIC (Klebsiella pneumoniae [22]): 100 µg/mL (≈ 130 µM)
zone of inhibition at 100 µg/disc (Bacillus cereus [23]): 18 mm
MIC (Bacillus cereus [24]): 100 µg/mL (≈ 130 µM)
